FGF22 binding – FGF22 (human) thermal shift binding; Q9HCT0; recombinant FGF22 thermal shift, SYPRO orange fluorescence; percent of sucrose octasulfate shift, DMSO zero; activity (Tm shift, normalised), % at 9.99 µM; 340,000 tested, 1.5% active;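 active means mean Tm shift, scaled 0 neutral to 100 positive control, at about 1.3% or above, every replicate too, limit read from the data; inconclusive means no clear call, values can overlap the other calls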
Target sequence (Q9HCT0 whole entry, looked up): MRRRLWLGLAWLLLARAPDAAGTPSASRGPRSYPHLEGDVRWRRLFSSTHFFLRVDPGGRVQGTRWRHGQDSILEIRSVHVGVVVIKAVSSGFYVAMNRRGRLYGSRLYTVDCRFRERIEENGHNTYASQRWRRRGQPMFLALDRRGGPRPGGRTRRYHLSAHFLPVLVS
DENV2 CPE – inhibitors of DENV2 cytopathic effect; CPE inhibition, % at 9.99 µM; AID 651640; 350,000 tested, 1.7% active; DENV2-infected cells, cytopathic effect rescue, plate reader; in the data active means CPE inhibition above about 20%, passing the limit was not always enough; inconclusive means no clear call, values can overlap the other calls; tested in BHK-21 cells
E-sel inducer – induces E-selectin expression in human endothelial cells; P16581; HUVEC E-selectin immunofluorescence imaging; normalized: neutral wells 0, TNF-alpha wells 100; activation, % at 7.58 µM; 260,000 tested, 0.37% active; AID 686992;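 active means mean E-selectin-positive cell signal at least 10% of the positive control, reached in at least 60% of replicates, without over 20% cell loss; inconclusive means no rule given, readout overlaps actives, possibly toxicity-flagged; inactive means the rest, including those meeting only one limit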
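Test system: HUVEC | Signal: Immunofluorescence imaging | Read-out: Percent E-selectin-positive cells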
ERAP1 inh – blocks human ERAP1 aminopeptidase activity. inhibition, % at 10.7 µM. 340,000 tested, 0.15% active. recombinant ERAP1, Leu-AMC fluorescence, 60 min. Q9NZ08;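 active means mean replicate inhibition of at least 30%, or all replicates individually reaching that 30% level; inactive means mean below 30% and not every replicate reaching it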
F508del corr – correctors of CFTR F508del function in bronchial epithelial cells; CFBE cells, YFP halide quenching; stimulated with forskolin plus potentiator P3; % fluorescence drop versus neutral controls; activity (quench increase), % at 7.58 µM; 350,000 tested, 0.36% active;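 active means mean added fluorescence quench of at least 8% versus neutral control, with both replicates also reaching 8%; inconclusive means only one of the mean or replicate conditions met; inactive means mean below 8% and not both replicates reaching 8%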;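 further: cells transiently co-express mutant CFTR-F508del with the halide-sensitive YFP; corrector assay measuring rescue of mutant channel to the surface after 24 h compound exposure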
Hits are given with their value. Sampled rows, rich in hits. Any-hit rate of the full collection: about 3.7%.

What do the screens show for `CC(C)n1cnnc1SCC(=O)Nc1cccnc1Cl`?
FGF22 binding: inactive; DENV2 CPE: 68.4; ERAP1 inh: inactive; F508del corr: inactive

How did C[C@H](CO)N1C[C@H](C)[C@H](CN(C)C(=O)Nc2ccc(C(F)(F)F)cc2)Oc2ccc(NC(=O)Cn3cnnn3)cc2CC1=O do in these assays?
FGF22 binding: inactive; DENV2 CPE: inactive; E-sel inducer: 41.5; ERAP1 inh: inactive; F508del corr: inactive

What do the screens show for `CC(=O)N(C)C[C@H]1Oc2ncc(C#Cc3ccccc3)cc2C(=O)N([C@@H](C)CO)C[C@@H]1C`?
FGF22 binding: inactive; DENV2 CPE: inactive; E-sel inducer: inactive; ERAP1 inh: inactive; F508del corr: inactive

What do the screens show for `N#C[C@@H]1[C@@H](c2ccc(-c3cncnc3)cc2)[C@H](CO)N1C(=O)C1CCCC1`?
FGF22 binding: inactive; DENV2 CPE: 23.1; E-sel inducer: inactive; ERAP1 inh: inactive; F508del corr: inactive

How did CCOc1ccccc1C=C1SC(=S)NC1=O do in these assays?
FGF22 binding: inactive; DENV2 CPE: 35; E-sel inducer: inactive; ERAP1 inh: inactive; F508del corr: inactive

What do the screens show for `COc1ccc(Oc2cc(NN3CCCCC3)c([N+](=O)[O-])cc2[N+](=O)[O-])cc1OC`?
FGF22 binding: inactive; DENV2 CPE: 38; E-sel inducer: inactive; ERAP1 inh: inactive; F508del corr: inactive

What do the screens show for `C[C@@H]1CCCCO[C@H](CN(C)C(=O)Nc2ccc(F)cc2)[C@@H](C)CN([C@H](C)CO)C(=O)c2cc(NS(=O)(=O)c3ccccc3)ccc2O1`?
FGF22 binding: inactive; DENV2 CPE: inactive; E-sel inducer: inactive; ERAP1 inh: inactive; F508del corr: inactive

Results for COc1ccc(S(=O)(=O)N(C)C[C@@H]2Oc3ccc(NS(=O)(=O)c4cccs4)cc3C(=O)N([C@@H](C)CO)C[C@H]2C)cc1 ?
FGF22 binding: inactive; DENV2 CPE: inactive; E-sel inducer: inactive; ERAP1 inh: inactive; F508del corr: inactive

How did CCOC(=O)c1c(-c2ccc(OC)cc2)csc1/N=C/C1C(=O)CCCC1=O do in these assays?
FGF22 binding: inactive; DENV2 CPE: inactive; E-sel inducer: 278.1; ERAP1 inh: inactive; F508del corr: inactive

How did CC(C)NC(=O)N(C)C[C@@H]1OCc2ccccc2-c2c(n(C)c3ccccc23)C(=O)N([C@H](C)CO)C[C@@H]1C do in these assays?
FGF22 binding: inactive; DENV2 CPE: inactive; E-sel inducer: inactive; ERAP1 inh: inactive; F508del corr: inactive

How did CO[C@@H]1CN(C)C(=O)c2ccc(NS(=O)(=O)c3cn(C)cn3)cc2OC[C@@H](C)N(CC2CC2)C[C@H]1C do in these assays?
FGF22 binding: inactive; DENV2 CPE: 21.4; E-sel inducer: inactive; ERAP1 inh: inactive; F508del corr: inactive

What do the screens show for `COc1cc(Nc2c3c(nc4ccccc24)CCC3)cc(OC)c1OC`?
FGF22 binding: inactive; DENV2 CPE: inactive; E-sel inducer: inactive; ERAP1 inh: inactive; F508del corr: 8.6

Results for CCn1c2c(c(=N)c3c1CCC3)CCC2 ?
FGF22 binding: inactive; DENV2 CPE: inactive; ERAP1 inh: inactive

How did C=CCc1cc(/C=C/c2nc(O)c([N+](=O)[O-])c(=O)[nH]2)cc(OC)c1O do in these assays?
FGF22 binding: 43; DENV2 CPE: inactive; ERAP1 inh: inactive; F508del corr: inactive

What do the screens show for `Cc1cc(NC(=O)CN2C(=O)NC3(CCCCCC3)C2=O)ccc1Br`?
FGF22 binding: inactive; DENV2 CPE: inactive; E-sel inducer: inactive; ERAP1 inh: inactive; F508del corr: 31.8

Results for O=C(COC(=O)c1ccc(OC(F)(F)F)cc1)NCCN1C(=O)CSC1=O ?
FGF22 binding: inactive; DENV2 CPE: inactive; ERAP1 inh: inactive; F508del corr: inactive

How did C[C@H](CO)N1C[C@H](C)[C@@H](CN(C)S(=O)(=O)c2cn(C)cn2)Oc2ccc(NC(=O)CCC(F)(F)F)cc2CC1=O do in these assays?
FGF22 binding: inactive; DENV2 CPE: inactive; E-sel inducer: inactive; F508del corr: inactive

Results for C[C@H](CO)N1C[C@H](C)[C@H](CN(C)C(=O)Nc2ccc(C(F)(F)F)cc2)Oc2c(NC(=O)CCCCCC(=O)Nc3ccccc3N)cccc2C1=O ?
FGF22 binding: inactive; DENV2 CPE: 35; ERAP1 inh: inactive; F508del corr: inactive

How did Cc1cccc(CN(C)C[C@H]2OCc3cn(nn3)CCCC(=O)N([C@H](C)CO)C[C@@H]2C)c1 do in these assays?
E-sel inducer: inactive; F508del corr: inactive

How did N/C(=N\OC(=O)c1ccc(=O)n(Cc2ccccc2)c1)c1ccccn1 do in these assays?
FGF22 binding: 43; DENV2 CPE: inactive; ERAP1 inh: inactive; F508del corr: inactive

What do the screens show for `CCOc1ccc(CCN2C(=O)C(=O)N([C@@H](CC(C)C)CN3CCC[C@H]3CN3C(=O)C(=O)NC[C@@H]3Cc3ccc(O)cc3)C[C@@H]2Cc2ccccc2)cc1`?
FGF22 binding: 43.3; DENV2 CPE: inactive; E-sel inducer: inactive; ERAP1 inh: inactive; F508del corr: inactive

Results for CCCNC(=O)N(C)C[C@@H]1Oc2cc(C#C[C@H](C)O)ccc2S(=O)(=O)N([C@H](C)CO)C[C@H]1C ?
FGF22 binding: inactive; DENV2 CPE: inactive; E-sel inducer: inactive; ERAP1 inh: inactive; F508del corr: inactive

What do the screens show for `COc1ccc(C2(C)NC(=O)N(CC(=O)c3cc(C)n(C4CC4)c3C)C2=O)cc1` (configuration not stated)?
FGF22 binding: inactive; DENV2 CPE: 37; ERAP1 inh: inactive; F508del corr: inactive

What do the screens show for `COc1ccc(C(=O)Nc2cccc(OC)c2)cc1`?
FGF22 binding: inactive; DENV2 CPE: inactive; ERAP1 inh: inactive; F508del corr: inactive

Results for C[C@@H]1CN([C@H](C)CO)C(=O)c2cc(NC(=O)c3ccncc3)ccc2O[C@@H]1CN(C)C(=O)Nc1ccc2c(c1)OCO2 ?
FGF22 binding: inactive; DENV2 CPE: inconclusive; E-sel inducer: 40; ERAP1 inh: inactive; F508del corr: inactive

How did CC(C)NC(=O)N(C)C[C@@H]1OCCCC[C@@H](C)Oc2ccc(N(C)C)cc2C(=O)N([C@@H](C)CO)C[C@@H]1C do in these assays?
FGF22 binding: inactive; DENV2 CPE: inactive; E-sel inducer: inactive; ERAP1 inh: inactive; F508del corr: inactive

How did O=C(C[C@@H]1CC[C@H](NC(=O)CC2CC2)[C@H](CO)O1)NCc1ccc(-c2ccccc2)cc1 do in these assays?
FGF22 binding: inactive; DENV2 CPE: inactive; E-sel inducer: inactive; ERAP1 inh: inactive; F508del corr: inactive

Screening data as filed in PubChem.
